{"source": "ChEMBL document CHEMBL4325827", "about": "“Bifidenone: Structure-Activity Relationship and Advanced Preclinical Candidate” (J Med Chem, 2018)", "key": {"[1]": {"assay": "Toxicity in Crl:NU(NCr)-Foxn1 nu mouse xenografted with human LOX-IMVI cells assessed as mortality at 40 mg/kg, ip qd administered for 5 consecutive days", "type": "organism-based", "settings": "in vivo", "outline": "(§1)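 Female athymic nude mice bearing subcutaneous xenografts started from cultured human tumor cells. Mice were split into vehicle and treatment groups once tumors reached about 75-200 mm3. Dosing was ip at 5-10 mL/kg in 22% ethanol, 38% PEG400, 40% 20 mM Na citrate pH 5.0. Deaths per group were recorded alongside maximum mean bodyweight loss.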"}, "NCI-H460": {"test_system": "NCI-H460", "assay": "Antitumor activity against human NCI-H460 cells xenografted in Crl:NU(NCr)-Foxn1 nu mouse assessed as tumor growth inhibition at 60 mg/kg, ip qd administered for 3 consecutive days followed by 2 days of rest for 3 cycles relative to control", "type": "functional", "settings": "48 h, read-out: TGI", "outline": "(§2)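 Female athymic nude mice bearing subcutaneous xenografts, started from cultured cells (NCI-H460, Calu-6, NCI-H69, LOX-IMVI) or from serially passaged tumour fragments (NCI-H522). Mice were grouped into vehicle and treatment arms at tumour volumes of about 75-200 mm3. Dosing was ip at 5-10 mL/kg in 22% ethanol, 38% PEG400, 40% 20 mM Na citrate pH 5.0. Caliper volumes were taken as (length × width2)/2. Treated and control delta weights were median tumour weight minus staging-day median.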"}, "EKVX [2]": {"test_system": "EKVX", "assay": "Potency index, ratio of paclitaxel IC50 to compound IC50 for taxane-resistant human EKVX cells after 72 hrs by CellTiter 96 aqueous nonradioactive cell proliferation assay", "type": "functional"}, "HCT-15 [3]": {"test_system": "HCT-15", "assay": "Antiproliferative activity against taxane-resistant human HCT15 cells after 72 hrs by CellTiter 96 aqueous nonradioactive cell proliferation assay", "type": "functional, cell-based", "settings": "HCT-15, 72 h", "outline": "(§3)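 Antiproliferation in cultured tumour cells, at least 3 replicate wells per concentration per experiment. NCI-H460 came from ATCC. M14, NCI/ADR-RES, OVCAR-4, HCT-15, ACHN and SF-295 came from the National Cancer Institute. IC50 reported from single experiments where no SD is given.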"}, "[4]": {"assay": "Toxicity in Crl:NU(NCr)-Foxn1 nu mouse xenografted with human Calu6 cells assessed as mortality at 50 mg/kg, ip qd administered for 3 consecutive days followed by 2 days of rest for 4 cycles", "type": "organism-based", "settings": "in vivo, 48 h", "outline": "as §1"}, "[5]": {"assay": "Toxicity in Crl:NU(NCr)-Foxn1 nu mouse xenografted with human NCI-H460 cells assessed as maximum body weight loss at 60 mg/kg, ip qd administered for 3 consecutive days followed by 2 days of rest for 3 cycles measured after 8 days post dose relative to control", "type": "organism-based", "settings": "in vivo, 192 h", "outline": "as §2"}, "ACHN": {"test_system": "ACHN", "assay": "Antiproliferative activity against taxane-resistant human ACHN cells after 72 hrs by CellTiter 96 aqueous nonradioactive cell proliferation assay", "type": "functional, cell-based", "outline": "as §3"}, "[6]": {"assay": "Toxicity in Crl:NU(NCr)-Foxn1 nu mouse xenografted with human LOX-IMVI cells assessed as maximum body weight loss at 30 mg/kg, ip qd administered for 7 consecutive days measured after 6 days post dose relative to control", "type": "organism-based", "settings": "in vivo, 144 h", "outline": "as §2"}, "[7]": {"assay": "Toxicity in Crl:NU(NCr)-Foxn1 nu mouse xenografted with human NCI-H69 cells assessed as maximum body weight loss at 60 mg/kg, ip dosed on day 1 followed by 4 days rest and subsequently dosed at 60 mg/kg, ip qd administered for 3 consecutive days followed by 2 days of rest for 2 cycles measured after 3 days post dose relative to control", "type": "organism-based", "settings": "in vivo, 72 h", "outline": "as §2"}, "[8]": {"assay": "Toxicity in Crl:NU(NCr)-Foxn1 nu mouse xenografted with human LOX-IMVI cells assessed as mortality at 30 mg/kg, ip qd administered for 7 consecutive days", "type": "organism-based", "settings": "in vivo", "outline": "as §1"}, "HCT-15 [9]": {"test_system": "HCT-15", "assay": "Potency index, ratio of paclitaxel IC50 to compound IC50 for taxane-resistant human HCT15 cells after 72 hrs by CellTiter 96 aqueous nonradioactive cell proliferation assay", "type": "functional"}, "[10]": {"assay": "Toxicity in Crl:NU(NCr)-Foxn1 nu mouse xenografted with human NCI-H69 cells assessed as mortality at 60 mg/kg, ip dosed on day 1 followed by 4 days rest and subsequently dosed at 60 mg/kg, ip qd administered for 3 consecutive days followed by 2 days of rest for 2 cycles", "type": "organism-based", "settings": "in vivo", "outline": "as §1"}, "OVCAR-4 [11]": {"test_system": "OVCAR-4", "assay": "Potency index, ratio of paclitaxel IC50 to compound IC50 for taxane-resistant human OVCAR4 cells after 72 hrs by CellTiter 96 aqueous nonradioactive cell proliferation assay", "type": "functional"}, "NCI-H69": {"test_system": "NCI-H69", "assay": "Antitumor activity against human NCI-H69 cells xenografted in Crl:NU(NCr)-Foxn1 nu mouse assessed as tumor growth inhibition at 60 mg/kg, ip dosed on day 1 followed by 4 days rest and subsequently dosed at 60 mg/kg, ip qd administered for 3 consecutive days followed by 2 days of rest for 2 cycles relative to control", "type": "functional", "settings": "read-out: TGI", "outline": "as §2"}, "[12]": {"assay": "Toxicity in Crl:NU(NCr)-Foxn1 nu mouse xenografted with human […] cells assessed as maximum body weight loss at 60 mg/kg, ip qd administered for 3 consecutive days followed by 2 days of rest for 3 cycles measured after 3 days post dose relative to control", "type": "organism-based", "settings": "in vivo, 72 h", "outline": "as §2"}, "EKVX [13]": {"test_system": "EKVX", "assay": "Antiproliferative activity against taxane-resistant human EKVX cells after 72 hrs by CellTiter 96 aqueous nonradioactive cell proliferation assay", "type": "functional, cell-based"}, "UO-31": {"test_system": "UO-31", "assay": "Antiproliferative activity against taxane-resistant human UO31 cells after 72 hrs by CellTiter 96 aqueous nonradioactive cell proliferation assay", "type": "functional, cell-based", "settings": "UO-31, 72 h"}, "[14]": {"assay": "Toxicity in Crl:NU(NCr)-Foxn1 nu mouse xenografted with human NCI-H460 cells assessed as mortality at 40 mg/kg, ip qd administered for 3 consecutive days followed by 2 days of rest for 3 cycles", "type": "organism-based", "settings": "in vivo, 48 h", "outline": "as §1"}, "SF-295": {"test_system": "SF-295", "assay": "Potency index, ratio of paclitaxel IC50 to compound IC50 for taxane-resistant human SF295 cells after 72 hrs by CellTiter 96 aqueous nonradioactive cell proliferation assay", "type": "functional"}, "[15]": {"assay": "Toxicity in Crl:NU(NCr)-Foxn1 nu mouse xenografted with human Calu6 cells assessed as maximum body weight loss at 60 mg/kg, ip qd administered for 3 consecutive days followed by 2 days of rest for 4 cycles measured after 2 days post dose relative to control", "type": "organism-based", "settings": "in vivo, 48 h", "outline": "as §2"}, "NCI/ADR-RES": {"test_system": "NCI/ADR-RES", "assay": "Potency index, ratio of paclitaxel IC50 to compound IC50 for taxane-resistant human NCI/ADR-RES cells after 72 hrs by CellTiter 96 aqueous nonradioactive cell proliferation assay", "type": "functional"}, "Tubulin (Sus scrofa)": {"biological_target": "Tubulin (Sus scrofa) (UniProt P02554+P02550)", "sequence (P02550 whole entry, looked up)": "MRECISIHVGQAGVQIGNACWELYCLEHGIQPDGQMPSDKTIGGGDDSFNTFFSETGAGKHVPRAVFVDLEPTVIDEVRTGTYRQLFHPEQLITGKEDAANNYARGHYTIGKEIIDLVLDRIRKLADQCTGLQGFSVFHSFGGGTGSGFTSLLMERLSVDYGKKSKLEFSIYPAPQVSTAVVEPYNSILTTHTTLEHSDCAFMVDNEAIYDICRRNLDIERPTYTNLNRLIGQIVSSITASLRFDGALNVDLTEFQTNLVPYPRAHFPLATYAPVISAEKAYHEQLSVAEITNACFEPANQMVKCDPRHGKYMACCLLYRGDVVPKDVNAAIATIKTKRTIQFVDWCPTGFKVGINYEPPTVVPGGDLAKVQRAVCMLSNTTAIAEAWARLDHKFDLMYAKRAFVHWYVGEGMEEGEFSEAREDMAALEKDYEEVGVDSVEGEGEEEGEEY", "sequence (P02554 whole entry, looked up)": "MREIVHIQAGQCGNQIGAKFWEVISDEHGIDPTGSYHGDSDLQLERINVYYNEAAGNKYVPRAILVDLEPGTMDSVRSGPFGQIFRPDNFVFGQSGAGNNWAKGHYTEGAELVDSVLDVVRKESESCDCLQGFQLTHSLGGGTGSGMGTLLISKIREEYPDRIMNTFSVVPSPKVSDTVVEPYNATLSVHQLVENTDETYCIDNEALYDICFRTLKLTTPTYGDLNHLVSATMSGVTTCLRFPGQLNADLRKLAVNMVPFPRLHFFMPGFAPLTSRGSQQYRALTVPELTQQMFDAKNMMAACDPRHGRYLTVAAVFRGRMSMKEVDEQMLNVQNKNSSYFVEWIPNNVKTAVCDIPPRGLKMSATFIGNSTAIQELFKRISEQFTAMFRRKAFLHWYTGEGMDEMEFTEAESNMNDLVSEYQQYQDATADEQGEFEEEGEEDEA", "assay": "Inhibition of pig tubulin polymerization at 10 uM measured at 1 min intervals for 60 mins", "type": "protein assay", "outline": "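Polymerization assay using porcine tubulin.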"}, "[16]": {"assay": "Toxicity in Crl:NU(NCr)-Foxn1 nu mouse xenografted with human […] cells assessed as maximum body weight loss at 40 mg/kg, ip qd administered for 3 consecutive days followed by 2 days of rest for 3 cycles measured after 7 days post dose relative to control", "type": "organism-based", "settings": "in vivo, 168 h", "outline": "as §2"}, "NCI-H522": {"test_system": "NCI-H522", "assay": "Antitumor activity against human NCI-H522 cells xenografted in Crl:NU(NCr)-Foxn1 nu mouse assessed as tumor growth inhibition at 50 mg/kg, ip qd administered for 3 consecutive days followed by 2 days of rest for 3 cycles relative to control", "type": "functional", "settings": "48 h, read-out: TGI", "outline": "as §2"}, "OVCAR-4 [17]": {"test_system": "OVCAR-4", "assay": "Antiproliferative activity against taxane-resistant human OVCAR4 cells after 72 hrs by CellTiter 96 aqueous nonradioactive cell proliferation assay", "type": "functional, cell-based", "settings": "OVCAR-4, 72 h", "outline": "as §3"}}, "note": "Activity calls are given as the source filed them. The rule behind the calls is not given here."}
{"smiles": "C=CC[C@H]1C[C@]2([C@H](C)Cc3cc(O)c(OC)cc3F)OCOC2=CC1=O", "values": [{"measurement": "Activity", "setting": "[1]", "value": "Non-Toxic"}, {"measurement": "inhibition in vivo at 60 mg/kg", "setting": "NCI-H460", "value": 67, "unit": "%"}, {"measurement": "Ratio IC50", "setting": "EKVX [2]", "value": 21}, {"measurement": "IC50", "setting": "HCT-15 [3]", "value": 14, "unit": "nM"}, {"measurement": "Activity", "setting": "[4]", "value": "Non-Toxic"}, {"measurement": "Activity", "setting": "[5]", "value": 12, "unit": "%"}, {"measurement": "IC50", "setting": "ACHN", "value": 12, "unit": "nM"}, {"measurement": "Activity", "setting": "[6]", "value": 9, "unit": "%"}, {"measurement": "Activity", "setting": "[7]", "value": 6, "unit": "%"}, {"measurement": "Activity", "setting": "[8]", "value": "Non-Toxic"}, {"measurement": "Ratio IC50", "setting": "HCT-15 [9]", "value": 14}, {"measurement": "Activity", "setting": "[10]", "value": "Non-Toxic"}, {"measurement": "Ratio IC50", "setting": "OVCAR-4 [11]", "value": ">75"}, {"measurement": "inhibition in vivo at 60 mg/kg", "setting": "NCI-H69", "value": 77, "unit": "%"}, {"measurement": "Activity", "setting": "[12]", "value": 9, "unit": "%"}, {"measurement": "IC50", "setting": "EKVX [13]", "value": 7, "unit": "nM"}, {"measurement": "IC50", "setting": "UO-31", "value": 7, "unit": "nM"}, {"measurement": "Activity", "setting": "[14]", "value": "Toxic"}, {"measurement": "Ratio IC50", "setting": "SF-295", "value": 6}, {"measurement": "Activity", "setting": "[15]", "value": 2, "unit": "%"}, {"measurement": "Ratio IC50", "setting": "NCI/ADR-RES", "value": ">1000"}, {"measurement": "inhibition", "setting": "Tubulin (Sus scrofa)", "value": "Active"}, {"measurement": "Activity", "setting": "[16]", "value": 3, "unit": "%"}, {"measurement": "inhibition in vivo at 50 mg/kg", "setting": "NCI-H522", "value": 69, "unit": "%"}, {"measurement": "IC50", "setting": "OVCAR-4 [17]", "value": 8, "unit": "nM"}]}
